# Bioassay records (PubChem BioAssay)
# Most compounds without a hit are left out; they make up all but 3.1% or so of the library.
# UBC9 SUMO inh – inhibitors of in vitro SUMOylation cascade, primary screen, biochemical, HTRF, uHTS. AID 2006, 2009. 290,000 tested, 0.36% active. HTRF SUMOylation assay, SAE1/SAE2 + UBC9. inhibition, % at 35 µM. SUMO-conjugating enzyme UBC9 (Homo sapiens), P63279; in the data active means inhibition above about 50%, passing the limit was not always enough
# Target sequence (P63279 whole entry, looked up): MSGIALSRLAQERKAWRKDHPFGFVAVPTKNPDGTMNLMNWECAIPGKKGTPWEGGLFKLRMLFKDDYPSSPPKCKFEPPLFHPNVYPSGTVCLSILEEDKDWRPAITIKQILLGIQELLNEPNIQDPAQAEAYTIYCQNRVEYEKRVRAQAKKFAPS
# VIM-2 inh – VIM-2 metallo-beta-lactamase inhibitors, primary screen, biochemical, epi-absorbance readout, Pseudomonas aeruginosa enzyme | purified VIM-2, nitrocefin hydrolysis, epi-absorbance fluorescence | inhibition, % at 5.6 µM | 290,000 tested, 0.89% active | AID 1527, 2009;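 active means inhibition above the mean of all tested compounds plus 3 SD, cutoff set per screening run, cut at about 7.5% in these data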;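 further: red hydrolysis product quenches plate fluorescence so inhibitors raise well fluorescence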
# HCV core dimer – inhibitors of HCV core protein dimerization, primary screen, biochemical, TR-FRET, high-throughput; inhibition, % at 5 µM; TR-FRET GST/Flag-core106 dimerization, 1536-well; 300,000 tested, 0.33% active; AID 1899, 2009;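 active means inhibition above the mean of all tested compounds plus 3 SD, set per screening campaign, cut at about 45% in these data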
#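 assay system = GST-tagged and Flag-tagged HCV core protein residues 1-106 | controls = unlabelled core106 and no-GST-core106 wells | incubation = compound-protein-antibody incubation 4 h at 22.5 °C | probe or stimulus = Eu donor and XL665 acceptor anti-tag antibodies | read-out = % inhibition based on acceptor/donor emission ratio | signal = TR-FRET 671 and 617 nm emission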
# PHOSPHO1 inh – PubChem AID 1565 | Phosphoethanolamine/phosphocholine phosphatase (Homo sapiens), Q8TCT1 | recombinant PHOSPHO1, absorbance phosphatase assay | inhibition, % at 13.3 µM | 290,000 tested, 1.1% active; in the data active means inhibition above about 60%
# Target sequence (Q8TCT1 whole entry, looked up): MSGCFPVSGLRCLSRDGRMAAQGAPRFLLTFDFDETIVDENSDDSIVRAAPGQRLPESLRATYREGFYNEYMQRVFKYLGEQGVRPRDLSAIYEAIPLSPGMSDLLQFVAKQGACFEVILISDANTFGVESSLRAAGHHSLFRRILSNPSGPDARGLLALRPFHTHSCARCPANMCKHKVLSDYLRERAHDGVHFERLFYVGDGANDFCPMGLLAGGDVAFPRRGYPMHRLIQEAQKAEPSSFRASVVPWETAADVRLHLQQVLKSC
# HCV NS3 hel inh – inhibitors of HCV NS3 helicase, primary screen, biochemical, Cy5 molecular beacon fluorescence; 290,000 tested, 0.56% active; inhibition, % at 10.9 µM; AID 1800, 2009; NS3 helicase DNA unwinding; Hepatitis C virus NS3 helicase;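 active means inhibition above the mean of all tested compounds plus 3 SD, set per campaign, cut at about 35% in these data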
#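 Assay system: hepatitis C virus NS3 helicase domain fragment enzyme. Also added: annealed dual-labelled DNA beacon duplex, ATP-started. Timing: 1 h reaction at 25 °C, ATP-initiated. Technique: Cy5 fluorescence at 0 and 60 min, beacon hairpin quenching. Evaluation: % inhibition of unwinding. Replication: one well per compound.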
# IMP-1 inhibitor – IMP-1 metallo-beta-lactamase inhibitors, primary screen, biochemical, epi-absorbance readout, Pseudomonas aeruginosa enzyme; inhibition, % at 5.6 µM; 290,000 tested, 0.45% active; purified IMP-1, nitrocefin hydrolysis, epi-absorbance fluorescence; metallo-beta-lactamase IMP-1 (Pseudomonas aeruginosa); AID 1556, 2009;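 active means inhibition above the mean plus 3 SD of all compounds in the same screening run, cut at about 4.5% in these data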
#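 Material – recombinant IMP-1 enzyme, purified · Amount – IMP-1 0.2 nM before substrate addition · Medium – HEPES buffer pH 7.1 with ZnSO4 and Brij 35 · Timing – 25 °C, 15 min preincubation, 25 min reaction · Measured by – plate fluorescence quenching by hydrolysis product, ex 480/em 530 nm · Read-out – percent enzyme inhibition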
# Numbers stand for hits; . = inactive; / = not tested or not shown.
SMILES,UBC9 SUMO inh,VIM-2 inh,HCV core dimer,PHOSPHO1 inh,HCV NS3 hel inh,IMP-1 inhibitor
O=c1cc(CSc2nnnn2-c2ccccc2)nc2scc(-c3ccccc3)n12,.,.,60.0,.,.,.
Clc1ccc(N=c2ssnc2Cl)cc1,.,.,.,89,.,.
Cc1ccc(NCc2nnc(SCC(=O)c3ccccc3)n2Cc2ccco2)c(C)c1,.,.,64,.,.,.
Cc1ccc(S(=O)(=O)NC(C)C(=O)NC(C)c2cccs2)cc1 (stereo unspecified),.,.,.,.,.,.
CCCCCn1c(SCCN2CCOCC2)nc2c1c(=O)[nH]c(=O)n2C,.,.,.,69,.,.
CC(C)(C)c1ccc(-c2n[nH]c(=S)n2Cc2ccccc2)cc1,.,.,.,.,.,.
O=C(N/N=C/c1ccncc1)c1sc2ccccc2c1Cl,.,8.9,.,.,.,.
CC1CCCN(CCCNC(=O)C2CC(=O)N(c3ccc(F)c(Cl)c3)C2)C1 (stereo unspecified),.,.,.,.,.,5.8
CC1(C)Cc2c(c(N3CCCC3)[nH]c(=S)c2C#N)CO1,.,.,.,67,.,.
CC(C)C[C@@]12C(=O)N(c3cccc(F)c3)C(=O)N1[C@H](c1ccc(Cl)cc1)[C@@H]1C(=O)N(C3CCCCC3)C(=O)[C@@H]12,/,/,.,/,/,/
O=C1C(=O)N(CCCn2ccnc2)C(c2ccccn2)/C1=C(/O)c1ccccc1 (stereo unspecified),.,/,/,.,/,/
NN=C(c1cccc([N+](=O)[O-])c1)c1cccc([N+](=O)[O-])c1,/,/,.,/,/,/
CCCn1c2ccccc2c2nnc(SC(CC)C(=O)Nc3cc(C)on3)nc21 (stereo unspecified),.,.,.,.,.,.
O=C(Cc1ccc(-c2ccccc2)cc1)Nc1ccccc1,.,.,.,.,.,.
O=[N+]([O-])c1cccc(-c2ccc(C(=S)N3CCOCC3)o2)c1,.,.,.,.,.,.
CCOc1ccc(-c2nnc(SCC(=O)Nc3ccc4c(c3)c3ccccc3n4CC)n2N)cc1,.,.,.,79.2,.,.
c1coc(-c2nnc3sc(C4CCCCC4)nn23)c1,.,.,.,71.9,.,.
O=C(CSc1nnc(NCc2ccccc2)s1)N1CCOCC1,.,.,.,.,.,.
Cc1cnc(C(=O)OCC(=O)Nc2cc(-c3ccccc3)nn2-c2ccccc2)cn1,/,/,.,/,/,/
CCN(C(=O)COC(=O)c1ccccc1NCCO)c1cccc2ccccc12,/,/,.,/,/,/
CCNC(=O)NC(=O)C(C)OC(=O)Cc1coc2cc3c(cc12)CCC3 (stereo unspecified),.,.,.,.,.,.
O=C1NC2=C(C(=O)OC2)C(c2ccc(OC(F)(F)F)cc2)N1 (stereo unspecified),.,.,.,.,.,.
O=C(NCCN1CCOCC1)C1CCN(Cc2ccccc2O)CC1,.,.,.,.,.,.
COc1ccc(-c2cc(C(F)(F)F)n3ncc(C(=O)N4CCCCC4c4cccnc4)c3n2)cc1 (stereo unspecified),.,.,.,.,.,.
COc1ccc(NC(=O)CN(C)S(=O)(=O)c2ccc3c(c2)c(=O)n(C)c(=O)n3C)cc1,.,.,.,.,.,.
SMILES,UBC9 SUMO inh,VIM-2 inh,HCV core dimer,PHOSPHO1 inh,HCV NS3 hel inh,IMP-1 inhibitor
Cc1sc2nc(C3CC3)nc(N3CCN(C(=O)c4ccc(Cl)cc4)CC3)c2c1C,.,.,.,.,.,.
COC(=O)Cn1ncn2c(cc3oc(C)cc32)c1=O,.,.,.,66,.,.
COc1cccc(Cn2c(=O)c3ccccc3n3nc(C)cc23)c1,.,9.1,.,.,.,.
CS(=O)(=O)N(CC(=O)N1CCN(c2ccccc2)CC1)c1cccc(Br)c1,.,.,.,98.4,.,.
COc1ccc(/C=C/C(=O)NCC(=O)N/N=C/c2cc(Br)ccc2OCc2ccccc2)cc1,.,.,49.1,.,.,.
CCOc1ccc(N(CC(=O)NCc2ccc(OC)cc2)S(C)(=O)=O)cc1,.,.,.,.,.,.
